Measured values as given in ChEMBL document CHEMBL1250501, “Anti-tubercular agents. Part 5: synthesis and biological evaluation of benzothiadiazine 1,1-dioxide based congeners” (Eur J Med Chem, 2010).

Legend:
[1] = Cytotoxicity against mouse AML-12 cells assessed as cell viability at 2 ug/ml after 24 hrs by MTT assay; type: cell-based; settings: read-out: Activity
In short: (§1)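 AML-12 hepatocytes in 96-well format, in DMEM with 10% FCS. Exposed to test material at 2–100 µg/mL for 24 h at 37 °C in CO₂. MTT then added for 3 h and formazan formation read. Percentage cytotoxicity calculated relative to untreated cells.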

[2] = Cytotoxicity against mouse AML-12 cells assessed as cell viability at 5 ug/ml after 24 hrs by MTT assay; type: cell-based; settings: read-out: Activity; in short: as §1
[3] = Cytotoxicity against mouse AML-12 cells assessed as cell viability at 10 ug/ml after 24 hrs by MTT assay; type: cell-based; settings: read-out: Activity; in short: as §1
[4] = Cytotoxicity against mouse AML-12 cells assessed as cell viability at 25 ug/ml after 24 hrs by MTT assay; type: cell-based; settings: read-out: Activity; in short: as §1
[5] = Cytotoxicity against mouse AML-12 cells assessed as cell viability at 50 ug/ml after 24 hrs by MTT assay; type: cell-based; settings: read-out: Activity; in short: as §1
[6] = Cytotoxicity against mouse AML-12 cells assessed as cell viability at 100 ug/ml after 24 hrs by MTT assay; type: cell-based; settings: read-out: Activity; in short: as §1
[7] = tested on: Mycobacterium tuberculosis; assay: Antimycobacterial activity against Mycobacterium tuberculosis H37Rv infected in BALB/c mouse lung assessed as reduction of bacterial load at 25 mg/kg, po administered 1 week after infection measured after 4 weeks; type: functional
In short: (§2)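 Female BALB/c mice, 6 weeks old, 20–22 g, acclimatised one week. Infected intranasally with about 1.5 × 10⁶ CFU of H37Rv grown 10 days in 7H9/ADC. Treatment began 1 week post-infection, given orally in 50% PEG in water, for 4 weeks. Lungs and spleens homogenised in saline with 0.05% Tween 80. Duplicate 10-fold dilutions plated on 7H10/OADC, 37 °C, 5% CO₂, 4–6 weeks. Result expressed as log₁₀ CFU per organ versus untreated controls.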

[8] = tested on: Mycobacterium tuberculosis; assay: Antimycobacterial activity against Mycobacterium tuberculosis H37Rv infected in BALB/c mouse spleen assessed as reduction of bacterial load at 25 mg/kg, po administered 1 week after infection measured after 4 weeks; type: functional; in short: as §2

O=[N+]([O-])c1ccc(/C=N/NC2=NS(=O)(=O)c3ccccc3N2c2ccccc2)o1
viability at 24 h, 2 ug/ml [1]: 2.4% | viability at 24 h, 5 ug/ml [2]: 9% | viability at 24 h, 10 ug/ml [3]: 9.1% | viability at 24 h, 25 ug/ml [4]: 8.5% | viability at 24 h, 50 ug/ml [5]: 8.7% | viability at 24 h, 100 ug/ml [6]: 14.9% | log10cfu [7]: 4.8 | log10cfu [8]: 2
